Data as given in ChEMBL document CHEMBL1124416, “5-(1-piperazinyl)-1H-1,2,4-triazol-3-amines as antihypertensive agents” (1989).

Columns and labels:
[1] = tested on: Rattus norvegicus; test: Effect on the cardiovascular response to ACH challenge was measured in conscious spontaneously hypertensive rats administered perorally at 8 mL/100 g; format: functional, Heart
[2] = tested on: Rattus norvegicus; test: Effect on the cardiovascular response to tyramine challenge was measured in conscious spontaneously hypertensive rats administered perorally at 50 mg/kg; format: functional, Heart; settings: route oral
[3] = tested on: Rattus norvegicus; test: The antihypertensive activity was assessed by measuring the heart rate in rats when administered at 25 mg/kg; format: functional
Outline: (§1)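 16-week-old male SH rats (Okamoto) were dosed by oral gavage in 3% starch in normal saline (2 mL/kg), plus an oral saline load of 25 mL/kg. They were redosed at 24 h without the saline load. MABP and HR were taken by direct femoral arterial puncture under local anesthesia 4 h after the second dose. HR was rounded to 10 bpm.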

[4] = tested on: Rattus norvegicus; test: Effect on the cardiovascular response to norepinephrine challenge was measured in conscious spontaneously hypertensive rats administered perorally at 8 mL/100 g; format: functional, Heart
[5] = tested on: Rattus norvegicus; test: Effect on the cardiovascular response to tilt challenge was measured in conscious spontaneously hypertensive rats administered perorally at 50 mg/kg; format: functional, Heart; settings: route oral
Outline: (§2)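 Male Okamoto-Aoki SHR, about 350 g, conscious, held supine with elastic tape; tail base locally anesthetized with 2% procaine sc. Control responses were recorded first. Vehicle (10 mL/kg) or compound was then given orally, and challenges were repeated 1 h later. Challenges were a 75° tilt for 30 s and iv agonists (epinephrine 1 or 2 μg/kg). Read-out was change in MABP (mmHg); paired Student's t test.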

[6] = tested on: Rattus norvegicus; test: Effect on the cardiovascular response to isoproterenol challenge was measured in conscious spontaneously hypertensive rats administered perorally at 50 mg/kg; format: functional, Heart; settings: route oral
[7] = tested on: Rattus norvegicus; test: Effect on the cardiovascular response to isoproterenol challenge was measured in conscious spontaneously hypertensive rats administered perorally at 8 mL/100 g; format: functional, Heart
[8] = tested on: Rattus norvegicus; test: Effect on the cardiovascular response to epinephrine (1ug/kg, iv) challenge was measured in conscious spontaneously hypertensive rats administered perorally at 1 mL/100g; format: functional, Heart; outline: as §2
[9] = tested on: Rattus norvegicus; test: Effect on the cardiovascular response to tyramine challenge was measured in conscious spontaneously hypertensive rats administered perorally at 8 mL/100 g; format: functional, Heart
[10] = species: Rattus norvegicus; format: functional, Artery; settings: dose 100 mg/kg; route oral
[11] = tested on: Rattus norvegicus; test: Effect on the cardiovascular response to epinephrine (2ug/kg, iv) challenge was measured in conscious spontaneously hypertensive rats administered perorally at 50 mg/kg; format: functional, Heart; settings: route oral; outline: as §2
[12] = tested on: Rattus norvegicus; test: Effect on the cardiovascular response to angiotensin II challenge was measured in conscious spontaneously hypertensive rats administered perorally at 50 mg/kg; format: functional, Heart; settings: route oral
[13] = tested on: Rattus norvegicus; test: Effect on the cardiovascular response to norepinephrine challenge was measured in conscious spontaneously hypertensive rats administered perorally at 50 mg/kg; format: functional, Heart; settings: route oral
[14] = tested on: Rattus norvegicus; test: Effect on the cardiovascular response to tilt challenge was measured in conscious spontaneously hypertensive rats administered perorally at 1 mL/100g; format: functional, Heart; outline: as §2
[15] = tested on: Rattus norvegicus; test: Effect on the cardiovascular response to epinephrine (1ug/kg, iv) challenge was measured in conscious spontaneously hypertensive rats administered perorally at 50 mg/kg; format: functional, Heart; settings: route oral; outline: as §2
[16] = tested on: Rattus norvegicus; test: Effect on the cardiovascular response to epinephrine (2ug/kg, iv) challenge was measured in conscious spontaneously hypertensive rats administered perorally at 1 mL/100g; format: functional, Heart; outline: as §2
[17] = tested on: Rattus norvegicus; test: Effect on the cardiovascular response to DMPP challenge was measured in conscious spontaneously hypertensive administered perorally rats at 1 mL/100g; format: functional, Heart
[18] = tested on: Rattus norvegicus; test: Effect on the cardiovascular response to ACH challenge was measured in conscious spontaneously hypertensive rats administered perorally at 50 mg/kg; format: functional, Heart; settings: route oral
[19] = tested on: Rattus norvegicus; test: Effect on the cardiovascular response to angiotensin II challenge was measured in conscious spontaneously hypertensive rats administered perorally at 1 mL/100g; format: functional, Heart
[20] = tested on: Rattus norvegicus; test: Assessment of antihypertensive activity at 100 mg/kg administered perorally by measuring the heart rate in rats; format: functional; settings: route oral
[21] = tested on: Rattus norvegicus; test: Effect on the cardiovascular response to angiotensin II challenge was measured in conscious spontaneously hypertensive rats administered perorally at 8 mL/100 g; format: functional, Heart
[22] = tested on: Rattus norvegicus; test: The antihypertensive activity was assessed by measuring the mean arterial blood pressure in rats when administered at 50 mg/kg; format: functional; outline: as §1
[23] = tested on: Rattus norvegicus; test: Effect on the cardiovascular response to isoproterenol challenge was measured in conscious spontaneously hypertensive rats administered perorally at 1 mL/100g; format: functional, Heart
[24] = tested on: Rattus norvegicus; test: Effect on the cardiovascular response to DMPP challenge was measured in conscious spontaneously hypertensive rats administered perorally at 50 mg/kg; format: functional, Heart; settings: route oral
[25] = tested on: Rattus norvegicus; test: The antihypertensive activity was assessed by measuring the mean arterial blood pressure in rats when administered at 25 mg/kg; format: functional; outline: as §1
[26] = tested on: Rattus norvegicus; test: Effect on the cardiovascular response to norepinephrine challenge was measured in conscious spontaneously hypertensive rats administered perorally at 1 mL/100g; format: functional, Heart
[27] = tested on: Rattus norvegicus; test: The antihypertensive activity was assessed by measuring the heart rate in rats when administered at 50 mg/kg; format: functional; outline: as §1
[28] = tested on: Rattus norvegicus; test: Effect on the […] was measured in conscious spontaneously hypertensive rat administered perorally at 1 mL/100g; format: functional, Heart
[29] = tested on: Rattus norvegicus; test: Effect on the cardiovascular response to ACH challenge was measured in conscious spontaneously hypertensive rats administered perorally at 1 mL/100g; format: functional, Heart

`Nc1n[nH]c(N2CCN(Cc3cccc(Cl)c3)CC2)n1` showed an MABP [1] of -68.5 delta mmHg, an MABP [2] of 34.8 delta mmHg and an HR [3] of 440 beats min-1. It also gave an MABP [4] of 47.8 delta mmHg, an MABP [5] of 9.3 delta mmHg and an MABP [6] of -46.7 delta mmHg. It also gave an MABP [7] of -49.8 delta mmHg, an MABP [8] of 28.8 delta mmHg and an MABP [9] of 35.3 delta mmHg. The MABP [10] was 89 mmHg, the MABP [11] was 50.7 delta mmHg and the MABP [12] was 70.2 delta mmHg. For the same molecule, the MABP [13] was 63 delta mmHg, the MABP [14] was 17.3 delta mmHg and the MABP [15] was 29 delta mmHg. The MABP [16] was 37.3 delta mmHg, the MABP [17] was 52.5 delta mmHg and the MABP [18] was -47 delta mmHg. For the same molecule, the MABP [19] was 49 delta mmHg, the HR [20] was 300 beats min-1 and the MABP [21] was 55 delta mmHg. For the same molecule, the MABP [22] was 113 mmHg, the MABP [23] was -38.5 delta mmHg and the MABP [24] was 30.3 delta mmHg. It also gave an MABP [25] of 132 mmHg, an MABP [26] of 45.8 delta mmHg and an HR [27] of 440 beats min-1. The MABP [28] was 34.5 delta mmHg and the MABP [29] was -54.5 delta mmHg.
